Data: ChEMBL document CHEMBL1821697, “Design and synthesis of brain penetrant selective JNK inhibitors with improved pharmacokinetic properties for the prevention of neurodegeneration” (Bioorg Med Chem Lett, 2011)

Key:
[1] = target: Receptor-type tyrosine-protein kinase FLT3 (Homo sapiens) (UniProt P36888); test: Inhibition of FLT3 at 10 uM
[2] = target: Calcium/calmodulin-dependent protein kinase type II subunit alpha (Homo sapiens) (UniProt Q9UQM7); test: Inhibition of CAMK2A at 10 uM
[3] = target: Rho-associated protein kinase 2 (Homo sapiens) (UniProt O75116); test: Inhibition of ROCK2 at 10 uM
[4] = target: T1, Mitogen-activated protein kinase 1 (Homo sapiens, UniProt P28482); test: Inhibition of recombinant ERK2 using Ser383 of Elk-1 as substrate preincubated for 15 mins measured after 60 mins by TR-FRET assay
[5] = test system: Rattus norvegicus; test: AUC in rat at 2 mg/kg, po; assay type: ADME, organism-based, Plasma; design: dose 2 mg/kg, route oral; conditions: in vivo
Outline: (§1)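 Rats received an oral dose of 2 mg/kg. Plasma AUC is reported in nmol h/mL. Oral bioavailability (F%) was calculated against a 1 mg/kg intravenous dose.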

[6] = target: Serine/threonine-protein kinase PAK 4 (Homo sapiens) (UniProt O96013); test: Inhibition of PAK4 at 10 uM
[7] = target: Serine/threonine-protein kinase Chk1 (Homo sapiens) (UniProt O14757); test: Inhibition of CHEK1 at 10 uM
[8] = target: RAC-alpha serine/threonine-protein kinase (Homo sapiens) (UniProt P31749); test: Inhibition of AKT1 at 10 uM
[9] = target: Tyrosine-protein kinase ABL1 (Homo sapiens) (UniProt P00519); test: Inhibition of Abl1 at 10 uM
[10] = target: T1, Mitogen-activated protein kinase 1; test: Inhibition of ERK2 at 10 uM
[11] = Oxidative metabolic stability in mouse liver microsomes assessed as compound remaining at 1 uM after 30 mins; assay type: ADME, Microsome; conditions: read-out: Stability
Outline: (§2)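 Test compound was incubated with mouse, rat or human liver microsomes for 30 min. The read-out is percent of parent compound remaining.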

[12] = target: Macrophage colony-stimulating factor 1 receptor (Homo sapiens) (UniProt P07333); test: Inhibition of CSF1R at 10 uM
[13] = test system: RAF proto-oncogene serine/threonine-protein kinase (Homo sapiens), P04049 [Y340D,Y341D]; test: Inhibition of c-Raf Y340D Y341D mutant at 10 uM using 100 uM of ATP
[14] = target: Mitogen-activated protein kinase 9 (Homo sapiens, UniProt P45984); test: Inhibition of recombinant JNK2 using ser73 of c-jun as substrate preincubated for 15 mins measured after 60 mins by TR-FRET assay
Outline: (§3)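 Recombinant JNK enzyme assay run at 10 µM ATP. IC50 values are means of at least three experiments.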

[15] = target: T2, Mitogen-activated protein kinase 10 (Homo sapiens, UniProt P53779); test: Inhibition of recombinant JNK3 using ser73 of c-jun as substrate preincubated for 15 mins measured after 60 mins by TR-FRET assay; outline: as §3
[16] = target: Tyrosine-protein kinase JAK1 (Homo sapiens) (UniProt P23458); test: Inhibition of JAK1 at 10 uM
[17] = target: Serine/threonine-protein kinase PLK3 (Homo sapiens) (UniProt Q9H4B4); test: Inhibition of PLK3 at 10 uM
[18] = target: Serine/threonine-protein kinase PLK2 (Homo sapiens) (UniProt Q9NYY3); test: Inhibition of PLK2 at 10 uM
[19] = target: Platelet-derived growth factor receptor alpha (Homo sapiens) (UniProt P16234); test: Inhibition of PDGFRA at 10 uM
[20] = target: Tyrosine-protein kinase SYK (Homo sapiens) (UniProt P43405); test: Inhibition of SYK at 10 uM
[21] = test system: Rattus norvegicus; test: Oral bioavailability in rat at 2 mg/kg; assay type: ADME, organism-based; conditions: in vivo; outline: as §1
[22] = target: Tyrosine-protein kinase Lck (Homo sapiens) (UniProt P06239); test: Inhibition of LCK at 10 uM
[23] = target: Serine/threonine-protein kinase 3 (Homo sapiens) (UniProt Q13188); test: Inhibition of STK3 at 10 uM
[24] = Ratio of drug level in brain to plasma in mouse at 1 mg/kg, iv; assay type: ADME, organism-based; design: dose 1 mg/kg, route intravenous; conditions: read-out: BPR
Outline: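 Single intravenous dose of 1 mg/kg in mice. Brain exposure was reported as brain AUC (ng h/mL), together with the brain-to-plasma ratio.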

[25] = target: Insulin receptor (Homo sapiens) (UniProt P06213); test: Inhibition of INSR at 10 uM
[26] = target: Receptor-interacting serine/threonine-protein kinase 2 (Homo sapiens) (UniProt O43353); test: Inhibition of RIPK2 at 10 uM
[27] = target: Cyclin-dependent kinase 1/cyclin B1 (Homo sapiens) (UniProt P06493+P14635); test: Inhibition of CDK1/Cyclin B1 at 10 uM; assay type: protein-complex assay
[28] = target: Serine/threonine-protein kinase MARK2 (Homo sapiens) (UniProt Q7KZI7); test: Inhibition of MARK2 at 10 uM
[29] = target: Receptor tyrosine-protein kinase erbB-4 (Homo sapiens) (UniProt Q15303); test: Inhibition of ERBB4 at 10 uM
[30] = Oxidative metabolic stability in rat liver microsomes assessed as compound remaining at 1 uM after 30 mins; assay type: ADME, Microsome; conditions: read-out: Stability; outline: as §2
[31] = target: Protein-tyrosine kinase 2-beta (Homo sapiens) (UniProt Q14289); test: Inhibition of PTK2B at 10 uM
[32] = test system: MDR1; test: Efflux ratio of permeability across MDCK2 expressing MDR1 at 5 uM after 120 mins by LC/MS/MS method; assay type: ADME, Canis lupus familiaris, MDCK-II; conditions: dog, MDCK-MDR1
[33] = Half life in rat at 1 mg/kg, iv; assay type: ADME, organism-based; design: dose 1 mg/kg, route intravenous; conditions: in vivo
Outline: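 Rats were given a single intravenous dose of 1 mg/kg. Half-life is reported in min, together with clearance (mL/h/kg).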

[34] = target: Cyclin-dependent kinase 2/cyclin A (Homo sapiens) (UniProt P24941+P20248+P78396); test: Inhibition of CDK2/Cyclin A at 10 uM; assay type: protein-complex assay
[35] = target: T2, Mitogen-activated protein kinase 10; test: Inhibition of JNK3 at 10 uM using 100 uM of ATP
[36] = AUC in mouse brain at 1 mg/kg, iv; assay type: ADME, organism-based; design: dose 1 mg/kg, route intravenous
Outline: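 Mice were dosed intravenously at 1 mg/kg. Brain exposure was expressed as AUC (ng h/mL) alongside the brain/plasma ratio.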

[37] = target: Dual specificity protein kinase CLK1 (Homo sapiens) (UniProt P49759); test: Inhibition of CLK1 at 10 uM
[38] = target: Mitogen-activated protein kinase 14 (Homo sapiens, UniProt Q16539); test: Inhibition of recombinant p38alpha Thr69/71 of ATF-2 as substrate preincubated for 15 mins measured after 60 mins by TR-FRET assay
[39] = Apparent permeability from apical to basolateral side of MDCK2 cells at 5 uM after 120 mins by LC/MS/MS method; assay type: ADME, cell-based, Canis lupus familiaris, MDCK-II; conditions: dog, MDCK
[40] = target: cAMP-dependent protein kinase catalytic subunit alpha (Homo sapiens) (UniProt P17612); test: Inhibition of PRKACA at 10 uM
[41] = target: Protein kinase C beta type (Homo sapiens) (UniProt P05771); test: Inhibition of PRKCB1 at 10 uM
[42] = target: Glycogen synthase kinase-3 beta (Homo sapiens) (UniProt P49841); test: Inhibition of GSK3-beta at 10 uM
[43] = target: Aurora kinase A (Homo sapiens) (UniProt O14965); test: Inhibition of AURKA at 10 uM
[44] = target: PI3-kinase p110-alpha/p85-alpha (Homo sapiens) (UniProt P27986+P42336); test: Inhibition of PIK3CA/PIK3R1 at 10 uM; assay type: protein-complex assay
[45] = target: Cyclin-dependent kinase 5/CDK5 activator 1 (Homo sapiens) (UniProt Q00535+Q15078); test: Inhibition of CDK5/P25 at 10 uM; assay type: protein-complex assay
[46] = test system: Cortical neurone; test: Neuroprotective activity in human cerebral cortical neurons assessed as reversal of amyloid beta-induced neuronal damage after 2 to 3 days; assay type: functional
Outline: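 Human cortical neurons were exposed to amyloid-β in a neurotoxicity assay. Neuroprotection by the inhibitor was expressed as an EC50.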

[47] = target: Proto-oncogene tyrosine-protein kinase receptor Ret (Homo sapiens) (UniProt P07949); test: Inhibition of RET at 10 uM
[48] = target: Dual specificity tyrosine-phosphorylation-regulated kinase 1B (Homo sapiens) (UniProt Q9Y463); test: Inhibition of DYRK1B at 10 uM
[49] = target: Serine/threonine-protein kinase PLK1 (Homo sapiens) (UniProt P53350); test: Inhibition of PLK1 at 10 uM
[50] = target: Mitogen-activated protein kinase 8 (Homo sapiens, UniProt P45983); test: Inhibition of recombinant JNK1 using ser73 of c-jun as substrate preincubated for 15 mins measured after 60 mins by TR-FRET assay; outline: as §3
[51] = target: Leucine-rich repeat serine/threonine-protein kinase 2 (Homo sapiens) (UniProt Q5S007); test: Inhibition of LRRK2 at 10 uM
[52] = Oxidative metabolic stability in human liver microsomes assessed as compound remaining at 1 uM after 30 mins; assay type: ADME, Microsome; conditions: read-out: Stability; outline: as §2

T1 sequence (P28482 whole entry): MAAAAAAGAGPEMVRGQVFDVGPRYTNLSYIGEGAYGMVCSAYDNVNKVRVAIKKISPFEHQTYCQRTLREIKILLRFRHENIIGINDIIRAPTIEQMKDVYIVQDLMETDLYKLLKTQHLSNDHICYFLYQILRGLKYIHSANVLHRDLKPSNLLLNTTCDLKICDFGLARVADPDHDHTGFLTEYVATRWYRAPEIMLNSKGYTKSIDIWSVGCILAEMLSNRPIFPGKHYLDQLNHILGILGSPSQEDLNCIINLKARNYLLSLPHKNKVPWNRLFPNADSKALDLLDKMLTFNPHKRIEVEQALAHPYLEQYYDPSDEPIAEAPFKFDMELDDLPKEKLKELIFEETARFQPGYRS
T2 sequence (P53779 whole entry): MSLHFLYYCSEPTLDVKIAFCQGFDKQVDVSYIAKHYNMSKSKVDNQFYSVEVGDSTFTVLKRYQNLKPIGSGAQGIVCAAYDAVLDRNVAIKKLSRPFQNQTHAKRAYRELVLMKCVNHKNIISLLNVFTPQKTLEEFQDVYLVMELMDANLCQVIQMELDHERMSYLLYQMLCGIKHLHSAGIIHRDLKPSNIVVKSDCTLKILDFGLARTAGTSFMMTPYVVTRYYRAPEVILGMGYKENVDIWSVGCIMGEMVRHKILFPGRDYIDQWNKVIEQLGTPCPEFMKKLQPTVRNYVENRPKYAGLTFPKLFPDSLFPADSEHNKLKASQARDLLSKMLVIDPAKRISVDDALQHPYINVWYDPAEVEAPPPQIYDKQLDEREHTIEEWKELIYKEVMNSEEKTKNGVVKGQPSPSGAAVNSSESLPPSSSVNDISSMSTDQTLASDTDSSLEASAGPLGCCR
Macrophage colony-stimulating factor 1 receptor (Homo sapiens), sequence (P07333 whole entry): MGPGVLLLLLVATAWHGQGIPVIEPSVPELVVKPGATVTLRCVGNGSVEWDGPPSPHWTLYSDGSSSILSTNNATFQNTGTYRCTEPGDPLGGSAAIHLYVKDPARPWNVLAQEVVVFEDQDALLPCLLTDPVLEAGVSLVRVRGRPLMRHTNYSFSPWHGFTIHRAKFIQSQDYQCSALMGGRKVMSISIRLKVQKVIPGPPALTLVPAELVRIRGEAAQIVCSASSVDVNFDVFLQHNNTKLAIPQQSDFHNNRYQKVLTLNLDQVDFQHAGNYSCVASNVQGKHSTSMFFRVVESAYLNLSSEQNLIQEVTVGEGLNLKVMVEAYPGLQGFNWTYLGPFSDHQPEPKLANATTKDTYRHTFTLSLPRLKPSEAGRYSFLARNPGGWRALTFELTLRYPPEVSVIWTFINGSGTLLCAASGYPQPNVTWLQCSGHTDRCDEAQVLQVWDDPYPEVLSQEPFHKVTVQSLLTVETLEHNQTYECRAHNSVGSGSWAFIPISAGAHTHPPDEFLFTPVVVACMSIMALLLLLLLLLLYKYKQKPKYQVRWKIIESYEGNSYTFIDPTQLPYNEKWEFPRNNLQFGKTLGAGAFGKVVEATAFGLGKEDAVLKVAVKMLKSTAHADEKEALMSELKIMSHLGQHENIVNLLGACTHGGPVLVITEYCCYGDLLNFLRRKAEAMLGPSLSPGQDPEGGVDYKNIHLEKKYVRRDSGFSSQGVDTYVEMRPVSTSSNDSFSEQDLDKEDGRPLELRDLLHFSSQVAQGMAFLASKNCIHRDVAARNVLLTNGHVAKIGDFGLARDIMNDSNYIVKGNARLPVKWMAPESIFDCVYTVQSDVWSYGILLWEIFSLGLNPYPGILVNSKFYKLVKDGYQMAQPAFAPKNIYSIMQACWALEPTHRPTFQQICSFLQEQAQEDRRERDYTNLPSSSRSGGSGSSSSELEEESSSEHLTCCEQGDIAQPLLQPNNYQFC
Platelet-derived growth factor receptor alpha (Homo sapiens), sequence (P16234 whole entry): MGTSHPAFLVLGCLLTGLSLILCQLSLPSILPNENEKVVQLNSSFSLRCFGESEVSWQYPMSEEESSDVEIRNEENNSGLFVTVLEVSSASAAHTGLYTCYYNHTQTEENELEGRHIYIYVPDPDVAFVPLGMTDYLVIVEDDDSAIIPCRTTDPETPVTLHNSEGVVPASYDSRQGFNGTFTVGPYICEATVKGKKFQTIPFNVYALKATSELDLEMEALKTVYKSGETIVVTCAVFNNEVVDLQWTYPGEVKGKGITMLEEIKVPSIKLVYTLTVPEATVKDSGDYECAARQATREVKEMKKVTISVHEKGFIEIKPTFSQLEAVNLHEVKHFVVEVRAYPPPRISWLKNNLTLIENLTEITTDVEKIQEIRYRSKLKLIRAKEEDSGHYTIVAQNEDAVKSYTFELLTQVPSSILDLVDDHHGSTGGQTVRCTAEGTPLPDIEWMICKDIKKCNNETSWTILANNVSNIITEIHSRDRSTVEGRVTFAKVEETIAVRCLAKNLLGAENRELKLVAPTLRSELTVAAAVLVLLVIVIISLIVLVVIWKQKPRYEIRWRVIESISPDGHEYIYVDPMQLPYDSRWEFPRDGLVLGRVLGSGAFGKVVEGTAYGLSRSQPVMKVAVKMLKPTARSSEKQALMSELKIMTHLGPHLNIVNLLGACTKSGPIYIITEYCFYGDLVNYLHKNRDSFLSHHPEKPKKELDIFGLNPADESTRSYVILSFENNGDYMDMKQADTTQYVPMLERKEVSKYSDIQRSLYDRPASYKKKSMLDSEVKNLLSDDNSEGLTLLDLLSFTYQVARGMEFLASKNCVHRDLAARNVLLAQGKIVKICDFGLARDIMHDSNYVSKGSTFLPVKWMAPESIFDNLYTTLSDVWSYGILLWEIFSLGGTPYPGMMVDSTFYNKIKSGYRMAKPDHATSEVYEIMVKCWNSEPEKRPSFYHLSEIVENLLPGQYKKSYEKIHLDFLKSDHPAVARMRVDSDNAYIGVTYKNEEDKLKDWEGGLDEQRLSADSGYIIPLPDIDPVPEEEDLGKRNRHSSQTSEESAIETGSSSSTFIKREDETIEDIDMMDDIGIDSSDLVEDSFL
Dual specificity tyrosine-phosphorylation-regulated kinase 1B (Homo sapiens), sequence (Q9Y463 whole entry, looked up): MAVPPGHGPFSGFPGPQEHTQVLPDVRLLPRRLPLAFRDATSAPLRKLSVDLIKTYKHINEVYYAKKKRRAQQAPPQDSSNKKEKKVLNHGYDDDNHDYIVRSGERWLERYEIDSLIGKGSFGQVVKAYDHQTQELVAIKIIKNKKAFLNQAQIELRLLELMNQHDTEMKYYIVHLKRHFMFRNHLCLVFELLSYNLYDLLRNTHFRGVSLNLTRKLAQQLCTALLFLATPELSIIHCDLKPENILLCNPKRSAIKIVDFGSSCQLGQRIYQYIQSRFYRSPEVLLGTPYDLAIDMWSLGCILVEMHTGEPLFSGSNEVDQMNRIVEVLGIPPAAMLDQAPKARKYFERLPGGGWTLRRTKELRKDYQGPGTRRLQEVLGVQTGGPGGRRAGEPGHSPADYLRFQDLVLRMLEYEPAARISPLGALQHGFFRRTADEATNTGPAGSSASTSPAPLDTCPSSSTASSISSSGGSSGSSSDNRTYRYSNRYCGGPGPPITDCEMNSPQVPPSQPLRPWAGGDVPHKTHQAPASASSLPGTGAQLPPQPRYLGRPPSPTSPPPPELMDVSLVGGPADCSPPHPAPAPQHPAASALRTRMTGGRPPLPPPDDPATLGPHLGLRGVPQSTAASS
Mitogen-activated protein kinase 14, sequence (Q16539 whole entry): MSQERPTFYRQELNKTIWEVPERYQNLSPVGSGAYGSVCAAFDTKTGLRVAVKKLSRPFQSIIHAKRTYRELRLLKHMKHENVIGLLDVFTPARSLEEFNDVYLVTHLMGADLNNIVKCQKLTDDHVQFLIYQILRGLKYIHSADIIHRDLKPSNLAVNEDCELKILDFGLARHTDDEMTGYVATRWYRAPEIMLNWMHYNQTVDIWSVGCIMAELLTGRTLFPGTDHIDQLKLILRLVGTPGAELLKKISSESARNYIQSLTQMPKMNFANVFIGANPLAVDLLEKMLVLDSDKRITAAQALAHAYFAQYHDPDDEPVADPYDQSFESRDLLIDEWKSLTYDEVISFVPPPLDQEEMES
Aurora kinase A (Homo sapiens), sequence (O14965 whole entry): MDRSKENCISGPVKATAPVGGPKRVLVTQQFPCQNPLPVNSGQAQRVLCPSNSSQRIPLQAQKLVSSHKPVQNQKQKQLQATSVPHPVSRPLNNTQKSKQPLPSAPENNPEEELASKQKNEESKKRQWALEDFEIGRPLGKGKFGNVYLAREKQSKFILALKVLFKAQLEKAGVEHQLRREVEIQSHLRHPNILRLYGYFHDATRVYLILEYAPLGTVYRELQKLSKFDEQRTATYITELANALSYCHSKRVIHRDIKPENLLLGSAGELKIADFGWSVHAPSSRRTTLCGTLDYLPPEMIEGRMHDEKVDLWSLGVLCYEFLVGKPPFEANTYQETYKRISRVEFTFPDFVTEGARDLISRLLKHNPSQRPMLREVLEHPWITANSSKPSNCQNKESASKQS
Receptor-interacting serine/threonine-protein kinase 2 (Homo sapiens), sequence (O43353 whole entry): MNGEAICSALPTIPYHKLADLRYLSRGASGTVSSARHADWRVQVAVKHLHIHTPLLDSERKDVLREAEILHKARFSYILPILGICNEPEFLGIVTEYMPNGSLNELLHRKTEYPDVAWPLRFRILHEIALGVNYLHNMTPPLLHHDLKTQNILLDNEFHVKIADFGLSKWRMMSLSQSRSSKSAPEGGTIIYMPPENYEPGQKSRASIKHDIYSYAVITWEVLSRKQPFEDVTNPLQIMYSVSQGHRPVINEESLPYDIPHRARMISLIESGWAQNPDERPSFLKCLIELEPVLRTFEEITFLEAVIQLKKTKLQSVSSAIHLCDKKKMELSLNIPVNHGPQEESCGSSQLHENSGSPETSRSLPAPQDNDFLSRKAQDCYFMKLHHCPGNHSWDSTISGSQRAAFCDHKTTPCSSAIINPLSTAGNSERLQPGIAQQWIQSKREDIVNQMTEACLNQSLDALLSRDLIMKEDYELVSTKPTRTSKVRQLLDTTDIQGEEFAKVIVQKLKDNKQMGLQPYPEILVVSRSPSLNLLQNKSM

inhibition [1]: 7% | inhibition [2]: 4% | inhibition [3]: 11% | IC50 [4]: > 50000 nM | AUC [5]: 1310 ng·h/mL | inhibition [6]: 3% | inhibition [7]: 10% | inhibition [8]: 2% | inhibition [9]: 0% | inhibition [10]: -2% | remaining at 0.5 h, 1 µM [11]: 58% | inhibition [12]: -2% | inhibition [13]: 10% | IC50 [14]: 5 nM | IC50 [15]: 9 nM | inhibition [16]: 0% | inhibition [17]: -8% | inhibition [18]: 10% | inhibition [19]: 0% | inhibition [20]: 15% | F [21]: 34% | inhibition [22]: 8% | inhibition [23]: 4% | Kp [24]: 0.7 | inhibition [25]: -3% | inhibition [26]: -7% | inhibition [27]: 1% | inhibition [28]: 4% | inhibition [29]: -2% | remaining at 0.5 h, 1 µM [30]: 35% | inhibition [31]: -5% | efflux ratio at 2 h, 5 µM [32]: 0.61 | half-life [33]: 4.6 min | inhibition [34]: 2% | inhibition [35]: 96% | AUC [36]: 235 ng·h/mL | inhibition [37]: 5% | IC50 [38]: > 50000 nM | Papp A→B at 2 h, 5 µM [39]: 3.62 ×10⁻⁶ cm/s | inhibition [40]: 0% | inhibition [41]: 4% | inhibition [42]: 5% | inhibition [43]: 5% | inhibition [44]: 6% | inhibition [45]: 2% | inhibition [47]: 4% | inhibition [48]: 11% | inhibition [49]: 3% | IC50 [50]: 2 nM | inhibition [51]: 13% | remaining at 0.5 h, 1 µM [52]: 67%
Compound: O=C(Cn1c(=O)ccc2cc(C(F)(F)F)ccc21)Nc1scc(Br)c1-c1ncn[nH]1
EC50 [46]: 2900 nM
